Calls of active or inactive are those of the source. No cut-off for these calls is given here.
Key:
VSMC [1] = assay: Antiproliferative activity against PDGF-BB-stimulated rat VSMC at 10 to 30 uM preincubated for 24 hrs followed by PDGF-BB addition measured after 24 hrs by MTT assay; format: functional, cell-based
Procedure, shortened: (§1)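 Rat aortic VSMCs seeded at 3.5 × 10^4 cells/mL and grown in DMEM/10% FBS at 37 °C to 70% confluence. Serum-starved 24 h, given compound for 24 h (paclitaxel 1 μM reference), then stimulated with 25 ng/mL PDGF-BB for 24 h. MTT 5 mg/mL in serum-free DMEM for 4 h, DMSO solubilisation, absorbance read at 565 nm. Means ± SEM of triplicates.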

[2] = Cytotoxicity against rat VSMC assessed as decrease in cell viability at 10 to 30 uM after 48 hrs by MTT assay; format: cell-based
Procedure, shortened: (§2)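 Rat aortic VSMCs seeded at 3.5 × 10^4 cells/mL in DMEM/10% FBS and grown to 70% confluence, then serum-free for 24 h. Exposed to compound for 48 h without PDGF (digitonin 100 μg/mL reference). Viability by MTT: 5 mg/mL for 4 h, DMSO, absorbance at 565 nm. Means ± SEM.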

VSMC [3] = assay: Antimigratory activity against PDGF-BB-stimulated rat VSMC at 10 to 30 uM preincubated for 2 hrs followed by PDGF-BB addition measured after 48 hrs by scratch wound-healing assay; format: functional, cell-based
Procedure, shortened: (§3)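 Rat aortic VSMCs (enzymatic dispersion; DMEM, 10% FBS) grown in 12-well plates to >90% confluence, serum-starved 24 h, scratched with two lines and imaged at 0 h. Pretreated 2 h with compound (paclitaxel 1 μM as reference), then 25 ng/mL PDGF-BB for 48 h. Fixed in 100% MeOH, stained with 0.5% crystal violet, migration area quantified from images. Means ± SEM of triplicate experiments.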

[4] = Antiproliferative activity against PDGF-BB-stimulated rat VSMC at 5 uM preincubated for 24 hrs followed by PDGF-BB addition measured after 24 hrs by MTT assay relative to control; format: functional; procedure, shortened: as §1
[5] = Cytotoxicity against rat VSMC assessed as decrease in cell viability at 5 uM after 48 hrs by MTT assay; format: cell-based; procedure, shortened: as §2
VSMC [6] = assay: Antiproliferative activity against PDGF-BB-stimulated rat VSMC at 30 uM preincubated for 24 hrs followed by PDGF-BB addition measured after 24 hrs by MTT assay; format: functional, cell-based; procedure, shortened: as §1
[7] = Cytotoxicity against rat VSMC assessed as decrease in cell viability at 30 uM after 48 hrs by MTT assay; format: cell-based; procedure, shortened: as §2
VSMC [8] = assay: (§4) Antimigratory activity against PDGF-BB-stimulated rat VSMC at 30 uM preincubated for 2 hrs followed by PDGF-BB addition measured after 48 hrs by scratch wound-healing assay; format: functional; procedure, shortened: as §3
[9] = as §4; format: functional; procedure, shortened: as §3
VSMC [10] = assay: Antimigratory activity against PDGF-BB-stimulated rat VSMC preincubated for 2 hrs followed by PDGF-BB addition measured after 48 hrs by scratch wound-healing assay; format: functional, cell-based; procedure, shortened: as §3
[11] = Antimigratory activity against PDGF-BB-stimulated rat VSMC at 10 uM preincubated for 2 hrs followed by PDGF-BB addition measured after 48 hrs by scratch wound-healing assay; format: functional; procedure, shortened: as §3
VSMC [12] = assay: Antimigratory activity against PDGF-BB-stimulated rat VSMC preincubated for 2 hrs followed by PDGF-BB addition measured after 48 hrs by photograph-based scratch wound-healing assay; format: functional, cell-based; procedure, shortened: as §3

Row | Structure (SMILES) | inhibition (VSMC [1]) | Activity [2] | Activity (VSMC [3]) | inhibition at 5 µM [4] | Activity [5] | other results
1 | CC(=O)O[C@@H]1C[C@@H](C(C)C)[C@]2(C)CC[C@@]3(C)[C@H]4C(=CC[C@]3(C)[C@@H]12)[C@@]1(C)CC[C@H](O)C(C)(C)[C@@H]1C[C@@H]4O | Active | Toxic | Active |  |  | 
2 | CC(C)[C@@H]1C[C@@H]2OC[C@]13CC[C@@]1(C)[C@H]4C(=CC[C@]1(C)[C@@H]23)[C@@]1(C)CC[C@H](O)C(C)(C)[C@@H]1C[C@@H]4O | Active | Toxic | Active | 62.6% | Non-Toxic | 
3 | CC(=O)O[C@@H]1C[C@@H](C(C)C)[C@]2(C)CC[C@@]3(C)[C@H]4C(=CC[C@]3(C)[C@@H]12)[C@@]1(C)C=CC(=O)C(C)(C)[C@@H]1C[C@@H]4O | Active | Toxic |  | 41.1% | Non-Toxic | 
4 | CC(=O)OC[C@@]12CC[C@@]3(C)[C@H]4C(=CC[C@]3(C)[C@H]1[C@H](O)C[C@H]2C(C)C)[C@@]1(C)CC[C@H](OC(C)=O)C(C)(C)[C@@H]1C[C@@H]4O |  |  |  |  |  | inhibition (VSMC [6]): Active; Activity [7]: Toxic; Activity (VSMC [8]): Active
5 | CC(=O)O[C@H]1CC[C@]2(C)C3=CC[C@]4(C)[C@H]5[C@H](O)C[C@@H](C(C)C)[C@]5(CO)CC[C@@]4(C)[C@@H]3[C@@H](O)C[C@H]2C1(C)C |  | Non-Toxic |  |  |  | Activity [9]: 57.6%; Activity (VSMC [10]): Dose-dependent effect; Activity [11]: 38.5%; Activity (VSMC [12]): Dose-dependent effect

Source: ChEMBL document CHEMBL4000162, “Arborinane Triterpenoids from Rubia philippinensis Inhibit Proliferation and Migration of Vascular Smooth Muscle Cells Induced by the Platelet-Derived Growth Factor” (J Nat Prod, 2016)
